For data set [1], the system named is A549. The experiment in a line: Induction of DNA damage in human A549 cells assessed as tail DNA at 5 uM after 24 hrs by propidium iodide staining based comet assay (reference value: 0.02%). In kind it is cell-based. A digest of the protocol: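 Alkaline comet assay. About 10⁵ A549 cells per well incubated 12 h, then treated 24 h in serum-free medium against a DMSO control. Cells embedded in low-melting agarose, lysed 2 h, alkaline-unwound 0.5 h at 4 °C, electrophoresed at 300 mA for 25 min in the dark. Slides neutralized, PI-stained, 50 random cells scored for % tail DNA.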

In data set [2] the test system is A549. The experiment in a line: Cellular uptake in human A549 cells at 1 to 5 uM after 4 hrs by FACS analysis. It is filed as ADME, cell-based. The following applies: a549, 4 h. A digest of the protocol:
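A549 cells treated with 1 or 5 µM for 4 h; 8 and 16 h also examined. Cells trypsinized, pelleted, resuspended in PBS and analysed at once by FACS. Intrinsic compound fluorescence read with 400 nm excitation, at least 10000 cells per sample.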
Background: In flow cytometry, cells or beads pass a laser one at a time.

For data set [3], the system named is A549. The experiment in a line: Induction of apoptosis in human A549 cells assessed as early apoptotic cells at 10 uM after 48 hrs by Annexin V-FITC/propidium iodide staining based FACS analysis (reference value: 0.94%). In kind it is functional. In outline: (§1)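 A549 cells seeded at 2 × 10⁵ per well, incubated overnight, then treated at 0, 5 or 10 µM. The legend gives 36 or 48 h; the methods section states 24 h. Annexin V-FITC/PI kit staining followed by flow cytometry. Early and late apoptotic cells expressed as cumulative percentage relative to control.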

The subject of data set [4] is MCF7. The experiment in a line: Antiproliferative activity against human MCF7 cells after 48 hrs by MTT assay. It is filed as functional, cell-based. Particulars: MCF7, 48 h. In outline:
(§2)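 MTT assay: cells seeded at 4-8 × 10³ per well, incubated overnight at 37 °C in 5% CO₂, then given fresh medium with graded compound concentrations or equal DMSO for 48 h. MTT (5 mg/mL solution) added for a further 4 h, formazan dissolved in DMSO, absorbance read at 490 nm. Six cancer cell lines tested.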

The test system of data set [5] is A549. The experiment in a line: Cell cycle arrest in human A549 cells assessed as accumulation at G0/G1 phase at 5 uM after 36 hrs by propidium iodide staining based flow cytometry (reference value: 61.65%). It is filed as functional.
For data set [6], the system named is A549. The experiment in a line: Cell cycle arrest in human A549 cells assessed as accumulation at S phase at 0.5 uM after 36 hrs by propidium iodide staining based flow cytometry (reference value: 30.73%). In kind it is functional.
In data set [7] the test system is Calf thymus DNA. The experiment in a line: Binding affinity to calf thymus DNA assessed as bathochromic shift at 10 uM after 5 mins by UV-vis spectrophotometry. In kind it is nucleic-acid assay. Particulars: Bos taurus. In outline: (§3)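 ctDNA at 0-44 µM is added to compound at 10 µM final in Tris-HCl buffer (pH 7.4). UV-vis absorption spectra are recorded after 5 min standing. The binding constant K_b is taken from a plot of absorption data against DNA concentration.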

The subject of data set [8] is A549. The experiment in a line: Induction of DNA damage in human A549 cells assessed as increase in gamma-H2AX expression at 1 to 2.5 uM after 48 hrs by Western blot analysis. In kind it is cell-based. In outline:
(§4)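 A549 cells grown to 80% confluency, treated with graded concentrations for 48 h, then lysed in Tris-HCl/NaCl/Triton X-100 buffer with protease inhibitors. 40 µg protein resolved on 12 or 15% SDS-PAGE and blotted to PVDF. Primary antibodies used at 1:1000 for 6-8 h, HRP anti-rabbit at 1:2000 for 2 h, ECL detection, β-actin as loading control.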
For orientation: In western blotting, separated proteins are transferred to a membrane and probed.

Data set [9] deals with A549. The experiment in a line: Cell cycle arrest in human A549 cells assessed as accumulation at G2/M phase at 0.5 uM after 36 hrs by propidium iodide staining based flow cytometry (reference value: 7.62%). In kind it is functional.
Data set [10] relates to A549. The experiment in a line: Induction of apoptosis in human A549 cells assessed as increase in expression of cleaved caspase 3 at 1 to 2.5 uM after 48 hrs by Western blot analysis. It is filed as functional, cell-based. A digest of the protocol:
as §4

The subject of data set [11] is A549. The experiment in a line: Antiproliferative activity against human A549 cells after 48 hrs by MTT assay. In kind it is functional, cell-based. The following applies: A549, 48 h. In outline: as §2
A general note: Formazan colour is commonly taken as a measure of viable cells.

The test system of data set [12] is A549. The experiment in a line: Cell cycle arrest in human A549 cells assessed as accumulation at G2/M phase at 1 uM after 36 hrs by propidium iodide staining based flow cytometry (reference value: 7.62%). In kind it is functional.
Data set [13] has as its target DNA topoisomerase 2-alpha (Homo sapiens) (UniProt P11388). The experiment in a line: Inhibition of human recombinant topoisomerase 2-alpha expressed in Escherichia coli assessed as reduction in enzyme-mediated relaxation of supercoiled pBR322 DNA at 100 uM after 10 to 15 mins by agarose gel electrophoresis. In outline:
(§5)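 Relaxation of 500 ng supercoiled pBR322 by 1 unit human Topo I or Topo IIα, with or without compound, in 20 µL reaction buffer at 37 °C for 10-15 min. Reactions stopped with loading buffer, run on 0.8% agarose in TAE at 80 V for 30 min. Gels stained with ethidium bromide 2.5 µg/mL and viewed under UV.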

In data set [14] the test system is Calf thymus DNA. The experiment in a line: Binding affinity to calf thymus DNA after 5 mins by UV-vis spectrophotometry. The following applies: Bos taurus. In kind it is nucleic-acid assay. A digest of the protocol: as §3
For data set [15], the system named is HeLa. The experiment in a line: Antiproliferative activity against human HeLa cells after 48 hrs by MTT assay. In kind it is functional, cell-based. In outline:
as §2

The test system of data set [16] is A549. The experiment in a line: Induction of apoptosis in human A549 cells assessed as early apoptotic cells at 5 uM after 36 hrs by Annexin V-FITC/propidium iodide staining based FACS analysis (reference value: 0.29%). It is filed as functional. A digest of the protocol: as §1
The target of data set [17] is DNA topoisomerase 2-alpha (Homo sapiens) (UniProt P11388). The experiment in a line: Inhibition of human recombinant topoisomerase 2-alpha expressed in Escherichia coli assessed as reduction in enzyme-mediated relaxation of supercoiled pBR322 DNA at 10 to 50 uM after 10 to 15 mins by agarose gel electrophoresis. In outline:
as §5

The structures appear in SMILES notation. pIC50: −log10 of the molar value. Active and inactive are the calls of the source. The rule behind the calls is not given here.

Here are results for 1 compound from ChEMBL document CHEMBL3792296, “Synthesis and antiproliferative activity of 9-benzylamino-6-chloro-2-methoxy-acridine derivatives as potent DNA-binding ligands and topoisomerase II inhibitors” (Eur J Med Chem, 2016).

One may read the pIC50 as the IC50 on a negative log10 scale, so that one unit is a factor of ten. Low values mean a large IC50, high ones a small IC50.

Chain of DNA topoisomerase 2-alpha (Homo sapiens) (P11388 whole entry): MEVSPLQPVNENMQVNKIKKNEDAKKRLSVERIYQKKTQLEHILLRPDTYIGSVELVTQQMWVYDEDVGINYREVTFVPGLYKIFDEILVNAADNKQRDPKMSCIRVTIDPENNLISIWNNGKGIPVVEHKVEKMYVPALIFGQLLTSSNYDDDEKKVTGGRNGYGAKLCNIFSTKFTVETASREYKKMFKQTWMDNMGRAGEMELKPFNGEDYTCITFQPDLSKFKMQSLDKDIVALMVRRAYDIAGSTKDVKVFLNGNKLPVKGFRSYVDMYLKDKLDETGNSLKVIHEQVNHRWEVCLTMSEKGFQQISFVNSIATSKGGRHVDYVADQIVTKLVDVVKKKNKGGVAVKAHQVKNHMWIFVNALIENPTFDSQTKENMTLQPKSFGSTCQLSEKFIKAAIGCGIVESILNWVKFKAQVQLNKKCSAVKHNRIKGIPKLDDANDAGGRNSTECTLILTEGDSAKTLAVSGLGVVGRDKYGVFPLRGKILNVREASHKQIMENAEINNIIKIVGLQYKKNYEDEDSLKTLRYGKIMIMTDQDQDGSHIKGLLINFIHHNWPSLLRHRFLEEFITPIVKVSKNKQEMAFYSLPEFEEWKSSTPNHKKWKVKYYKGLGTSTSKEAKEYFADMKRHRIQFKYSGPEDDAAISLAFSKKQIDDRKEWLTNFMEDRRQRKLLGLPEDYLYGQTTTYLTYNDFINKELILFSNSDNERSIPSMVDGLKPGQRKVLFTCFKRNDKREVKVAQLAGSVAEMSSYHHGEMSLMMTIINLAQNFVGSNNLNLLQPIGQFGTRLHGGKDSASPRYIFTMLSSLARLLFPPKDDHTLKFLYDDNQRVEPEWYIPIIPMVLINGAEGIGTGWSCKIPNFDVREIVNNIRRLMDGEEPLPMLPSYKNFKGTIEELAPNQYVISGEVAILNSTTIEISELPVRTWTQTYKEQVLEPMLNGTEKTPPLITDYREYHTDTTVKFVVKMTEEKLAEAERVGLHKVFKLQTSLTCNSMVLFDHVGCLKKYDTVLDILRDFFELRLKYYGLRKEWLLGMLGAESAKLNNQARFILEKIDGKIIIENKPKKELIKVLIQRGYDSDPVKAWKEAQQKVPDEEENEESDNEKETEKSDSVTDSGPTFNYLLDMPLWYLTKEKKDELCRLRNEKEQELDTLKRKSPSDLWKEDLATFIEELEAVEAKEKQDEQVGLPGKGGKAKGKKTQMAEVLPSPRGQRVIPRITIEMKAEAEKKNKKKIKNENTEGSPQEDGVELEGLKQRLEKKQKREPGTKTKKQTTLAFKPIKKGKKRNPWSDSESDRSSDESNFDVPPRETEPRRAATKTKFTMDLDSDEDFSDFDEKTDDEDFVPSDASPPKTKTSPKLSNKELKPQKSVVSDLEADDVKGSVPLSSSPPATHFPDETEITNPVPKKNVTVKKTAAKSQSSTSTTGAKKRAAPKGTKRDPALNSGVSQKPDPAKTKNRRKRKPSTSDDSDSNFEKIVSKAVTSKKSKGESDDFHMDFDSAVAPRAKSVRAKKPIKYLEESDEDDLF

Turning to `COc1ccc(CNc2c3ccc(Cl)cc3nc3ccc(OC)cc23)cc1`, the Activity in data set [1] amounted to 52.3%; in [3], 8.8%; in data set [5], 62.04%; in data set [6], 30.4%; in [7] it was 10 nm; in data set [9], 8.12%. Moreover, the Activity in data set [12] is on record as 9.62%; in [16], 2.14%. In [2], the Drug uptake entry is “Active”. The pIC50 was 5.16 in [4], 6.21 in data set [11] and 5.77 in [15]. Besides, the result in data set [8] and in data set [10] was Active. For the same compound, the inhibition result in data set [13] and in [17] was “Active” each time. Also, in data set [14], the Kb was 1.68 ×10⁵ /M.
